According to ChEMBL document CHEMBL1140478, “Preparation and antitubercular activities of alkylated amino alcohols and their glycosylated derivatives” (Bioorg Med Chem, 2007):

How the values were obtained:
[1] = Cell proliferation of mouse […] cells at 0.5 ug/mL by MTT assay; type: ADME, cell-based, J774.A1; details: J774A.1 cells, read-out: Activity
Method in brief: (§1)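 Supernatants removed, cells given supplemented RPMI plus MTT (5 mg/mL) for 4 h at 37 °C, 5% CO2. Reaction stopped with acidic isopropanol (HCl), 10 min at room temperature, OD read at 570 nm. Proliferation and cytotoxicity calculated by formulae.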

J774.A1 [2] = test: Cytotoxicity against mouse […] cells at 0.005 ug/mL by MTT assay; type: cell-based; method in brief: as §1
J774.A1 [3] = test: Cytotoxicity against mouse […] cells at 0.5 ug/mL by MTT assay; type: cell-based; method in brief: as §1
[4] = tested on: Mycobacterium tuberculosis; test: Antimycobacterial activity against Mycobacterium tuberculosis H37Rv by microplate alamar blue assay; type: functional
Method in brief: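 M. tuberculosis H37Rv (ATCC 27294) exposed to decreasing compound concentrations in Middlebrook 7H9 medium. Growth read by Microplate Alamar Blue Assay. MIC taken as the lowest concentration that […]. Values are means of three separate experiments. Rifampicin at 1.0 µg/mL served as internal control.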

[5] = Cell proliferation of mouse […] cells at 0.05 ug/mL by MTT assay; type: ADME, cell-based, J774.A1; details: J774A.1 cells, read-out: Activity; method in brief: as §1
[6] = Cell proliferation of mouse […] cells at 0.005 ug/mL by MTT assay; type: ADME, cell-based, J774.A1; details: J774A.1 cells, read-out: Activity; method in brief: as §1
J774.A1 [7] = test: Cytotoxicity against mouse […] cells at 0.05 ug/mL by MTT assay; type: cell-based; method in brief: as §1

SMILES | viability at 0.5 ug/mL [1] [%] | Activity (J774.A1 [2]) | Activity (J774.A1 [3]) | MIC [4] | viability at 0.05 ug/mL [5] [%] | viability at 0.005 ug/mL [6] [%] | Activity (J774.A1 [7])
CCCCCCCCCCCCNCCO | 90.9 | 12.1% | 21.3% | 27 µM | 77.6 | 92.7 | 8.4%
CCCCCCCCCCC(O)CN (stereo unspecified) | 96.4 | Not Active | 31.1% | 15 µM | 112 | 110 | Not Active
CCCCCCCCCCCCCCN(CCO)C[C@H]1O[C@@H]2OC(C)(C)O[C@@H]2[C@H]2OC(C)(C)O[C@H]21 | 118 | Not Active | Not Active | 12 µM | 135 | 113 | Not Active
CCCCCCCCCCCCCCCCN(CCO)C[C@H]1O[C@@H]2OC(C)(C)O[C@@H]2[C@H]2OC(C)(C)O[C@H]21 | 149 | 10.6% | 17.4% | 11 µM |  | 104 | 16.3%
CCCCCCCCCCC(O)CNC[C@H]1O[C@@H]2OC(C)(C)O[C@@H]2[C@H]2OC(C)(C)O[C@H]21 (stereo partly specified) |  |  |  | 28 µM |  |  | 
CCCCCCCCNCCO |  |  |  | 578 µM |  |  | 
CCCCCCCCCCNCCO |  |  |  | 248 µM |  |  | 
CCCCCCCCCCCCCCCCNCCO |  |  |  | 46 µM |  |  | 
CCCCC(CC)CNCCO (stereo unspecified) |  |  |  | > 578 µM |  |  | 
CCCCCCCCCCCCN(CCO)C[C@H]1O[C@@H]2OC(C)(C)O[C@@H]2[C@H]2OC(C)(C)O[C@H]21 | 96.6 | Not Active | Not Active | 6 µM | 98.9 | 98.3 | Not Active
CCCCC(CC)CN(CCO)C[C@H]1O[C@@H]2OC(C)(C)O[C@@H]2[C@H]2OC(C)(C)O[C@H]21 (stereo partly specified) |  |  |  | > 240 µM |  |  | 
CCCCCCCCCCN(CCO)C[C@H]1O[C@@H]2OC(C)(C)O[C@@H]2[C@H]2OC(C)(C)O[C@H]21 |  |  |  | 225 µM |  |  | 
CCCCCCCCN(CCO)C[C@H]1O[C@@H]2OC(C)(C)O[C@@H]2[C@H]2OC(C)(C)O[C@H]21 |  |  |  | 241 µM |  |  | 
CC[C@@H](CO)NCCN[C@@H](CC)CO [ETHAMBUTOL] |  |  |  | 3.25 µg/mL |  |  | 
NNC(=O)c1ccncc1 [ISONIAZID] |  |  |  | 0.2 µg/mL |  |  | 
CCCCCCCCCCCCCCNCCO [MYRALACT] |  |  |  | 51 µM |  |  | 
CO[C@H]1/C=C/O[C@@]2(C)Oc3c(C)c(O)c4c(O)c(c(/C=N/N5CCN(C)CC5)c(O)c4c3C2=O)NC(=O)/C(C)=C\C=C\[C@H](C)[C@H](O)[C@@H](C)[C@@H](O)[C@@H](C)[C@H](OC(C)=O)[C@@H]1C [RIFAMPIN] |  |  |  | 1 µg/mL |  |  | 
